Columns and labels:
Homo sapiens [1] = species: Homo sapiens; assay: Selectivity ratio of Kinact/Ki for recombinant His6-tagged PAD1 (unknown origin) to Kinact/Ki for recombinant full length N-terminal GST-tagged human PAD4 expressed in Escherichia coli Rosetta cells
Method in brief: (§1)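 Enzyme at 2.0 μM (PAD1, PAD2, PAD4) or 5.0 μM (PAD3) incubated at 37 °C with various inhibitor concentrations in 50 mM HEPES, 10 mM CaCl₂, 2 mM DTT, pH 7.6. Timed aliquots moved into substrate mix: 10 mM BAEE, or 10 mM BAA for PAD3. […] Selectivity ratios taken from these values.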

Homo sapiens [2] = species: Homo sapiens; assay: Selectivity ratio of Kinact/Ki for recombinant human PAD2 expressed in Escherichia coli BL21(DE3)pLysS cells to Kinact/Ki for recombinant full length N-terminal GST-tagged human PAD4 expressed in Escherichia coli Rosetta cells; method in brief: as §1
Homo sapiens [3] = species: Homo sapiens; assay: Selectivity ratio of Kinact/Ki for recombinant His6-tagged PAD3 (unknown origin) to Kinact/Ki for recombinant full length N-terminal GST-tagged human PAD4 expressed in Escherichia coli Rosetta cells; method in brief: as §1
Homo sapiens [4] = species: Homo sapiens; assay: Selectivity ratio of Kinact/Ki for recombinant human PAD2 expressed in Escherichia coli BL21(DE3)pLysS to Kinact/Ki for recombinant His6-tagged PAD3 (unknown origin); method in brief: as §1
[5] = target: Protein-arginine deiminase type-2 (Homo sapiens, UniProt Q9Y2J8); assay: Binding affinity to human PAD2 expressed in HEK293T cells assessed as protein occupancy at 25 uM preincubated for 15 mins followed by ionomycin addition measured after 1 hr in presence of CaCl2 by RIBFA probe based SDS-PAGE analysis relative to control; format: cell-based
Sequence of Protein-arginine deiminase type-2 (Q9Y2J8 whole entry): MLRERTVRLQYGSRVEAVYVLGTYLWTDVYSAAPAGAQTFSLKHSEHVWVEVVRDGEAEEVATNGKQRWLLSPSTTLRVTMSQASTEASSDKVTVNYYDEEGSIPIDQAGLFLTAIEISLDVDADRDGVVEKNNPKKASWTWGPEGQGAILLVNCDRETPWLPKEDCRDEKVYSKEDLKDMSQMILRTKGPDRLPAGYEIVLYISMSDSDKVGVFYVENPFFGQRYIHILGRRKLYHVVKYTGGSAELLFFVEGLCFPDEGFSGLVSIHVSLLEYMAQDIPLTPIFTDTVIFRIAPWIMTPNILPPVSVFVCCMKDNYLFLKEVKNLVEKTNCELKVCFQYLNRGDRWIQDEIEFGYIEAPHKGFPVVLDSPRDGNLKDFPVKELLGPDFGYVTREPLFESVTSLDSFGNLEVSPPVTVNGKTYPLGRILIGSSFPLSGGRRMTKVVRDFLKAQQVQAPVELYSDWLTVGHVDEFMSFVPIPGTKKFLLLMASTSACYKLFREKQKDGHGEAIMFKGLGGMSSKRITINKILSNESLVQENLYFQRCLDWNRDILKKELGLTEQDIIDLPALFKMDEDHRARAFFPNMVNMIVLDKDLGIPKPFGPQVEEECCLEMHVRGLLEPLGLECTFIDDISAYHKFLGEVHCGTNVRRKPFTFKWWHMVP
Method in brief: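 Adherent HEK293T/PAD2 cells at 80–90% confluence in HBS with 2 mM CaCl₂ at 37 °C. Inhibitor (in DMSO) added for 15 min, then ionomycin (0.5 μM final) for 1 h. Cells washed and lysed in 1% Triton X-100. Lysate (2 μg/μL) labelled with RIBFA probe (2 μM) plus 2 mM CaCl₂ for 1 h at 37 °C. Gel resolved and fluorescence scanned (~546/579 nm). PAD2 occupancy expressed relative to DMSO control.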

Homo sapiens [6] = species: Homo sapiens; assay: Selectivity ratio of Kinact/Ki for recombinant His6-tagged PAD1 (unknown origin) to Kinact/Ki for recombinant His6-tagged PAD3 (unknown origin); method in brief: as §1
Homo sapiens [7] = species: Homo sapiens; assay: Selectivity ratio of Kinact/Ki for recombinant full length N-terminal GST-tagged human PAD4 expressed in Escherichia coli Rosetta to Kinact/Ki for recombinant His6-tagged PAD3 (unknown origin); method in brief: as §1

Structure (SMILES) | Selectivity ratio (Homo sapiens [1]) | Selectivity ratio (Homo sapiens [2]) | Selectivity ratio (Homo sapiens [3]) | Selectivity ratio (Homo sapiens [4]) | Activity [5] | Selectivity ratio (Homo sapiens [6]) | Selectivity ratio (Homo sapiens [7])
CC(C)n1c([C@H](CCCNC(=N)CCl)NC(=O)c2cccc3c2C(=O)NC3)nc2ccccc21 | 27 | 8 | 3.2 | – | – | – | –
CC(C)n1c([C@H](CCCNC(=N)CF)NC(=O)c2ccccc2C(=O)O)nc2ccccc21 | 49 | 54 | 4.4 | – | – | – | –
COc1cccc2c1nc([C@H](CCCNC(=N)CF)NC(=O)c1cccc3c1C(=O)N(C)C3)n2C | – | – | – | 106 | < 37% | 30 | 1.1
CCN1Cc2cccc(C(=O)N[C@@H](CCCNC(=N)CF)c3nc4cc(OC)ccc4n3CC)c2C1=O | 28 | 70 | 2.7 | – | – | – | –
COc1cccc2c1nc([C@H](CCCNC(=N)CF)NC(=O)c1cccc3c1C(=O)N(C1CC1)C3)n2C | – | – | – | 77 | < 37% | 38 | 3.8
CCN1Cc2cccc(C(=O)N[C@@H](CCCNC(=N)CCl)c3nc4ccccc4[nH]3)c2C1=O | – | – | – | 1.5 | – | 4.3 | 1.4
N=C(CF)NCCC[C@H](NC(=O)c1cccc2c1C(=O)NC2)c1nc2ccccc2[nH]1 | – | – | – | 3.3 | – | 24 | 10
CCN1Cc2cccc(C(=O)N[C@@H](CCCNC(=N)CCl)c3nc4c(OC)cccc4n3C)c2C1=O | – | – | – | 5 | – | 3.9 | 1.3
CCOc1cccc2c1nc([C@H](CCCNC(=N)CF)NC(=O)c1cccc3c1C(=O)N(CC)C3)n2C | 8.9 | 26 | 1 | – | – | – | –
CCN1Cc2cccc(C(=O)N[C@@H](CCCNC(=N)CCl)c3nc4cc(OC)ccc4n3CC)c2C1=O | 21 | 27 | 8.4 | – | – | – | –
COc1cccc2c1nc([C@H](CCCNC(=N)CCl)NC(=O)c1cccc3c1C(=O)NC3)n2C | – | – | – | 3.9 | – | 3.9 | 1.3
COc1cccc2[nH]c([C@H](CCCNC(=N)CCl)NC(=O)c3cccc4c3C(=O)NC4)nc12 | 30 | 11 | 6.9 | – | – | – | –
CCn1c([C@H](CCCNC(=N)CF)NC(=O)c2cccc3c2C(=O)NC3)nc2cc(OC)ccc21 | 24 | 50 | 2.5 | – | – | – | –
Cn1c([C@H](CCCNC(=N)CCl)NC(=O)c2cccc3c2C(=O)NC3)nc2ccccc21 | 61 | 3.1 | 2 | – | – | – | –
COc1ccc2c(c1)nc([C@H](CCCNC(=N)CCl)NC(=O)c1cccc3c1C(=O)NC3)n2C | 25 | 10 | 2.4 | – | – | – | –
CC(C)n1c([C@H](CCCNC(=N)CF)NC(=O)c2cccc3c2C(=O)NC3)nc2ccccc21 | – | – | – | 20 | – | 12 | 2.4
Cn1c([C@H](CCCNC(=N)CCl)NC(=O)c2ccccc2C(=O)O)nc2ccccc21 | – | – | – | 1.9 | – | 4.3 | 1
CCn1c([C@H](CCCNC(=N)CCl)NC(=O)c2cccc3c2C(=O)NC3)nc2ccccc21 | 10 | 4.8 | 1.8 | – | – | – | –
CCN1Cc2cccc(C(=O)N[C@@H](CCCNC(=N)CF)c3nc4c(OC)cccc4n3CC)c2C1=O | 28 | 40 | 2 | – | – | – | –
CCN1Cc2cccc(C(=O)N[C@@H](CCCNC(=N)CCl)c3nc4ccccc4n3C(C)C)c2C1=O | 11 | 6.8 | 2 | – | – | – | –
CCN1Cc2cccc(C(=O)N[C@@H](CCCNC(=N)CF)c3nc4cc(OC)ccc4[nH]3)c2C1=O | 4.4 | 6.3 | 3.6 | – | – | – | –
COc1cccc2c1nc([C@H](CCCNC(=N)CCl)NC(=O)c1cccc3c1C(=O)N(C(C)C)C3)n2C | 3.5 | 4.1 | 1.2 | – | – | – | –
CCn1c([C@H](CCCNC(=N)CCl)NC(=O)c2ccccc2C(=O)O)nc2ccccc21 | – | – | – | 1.6 | – | 4.3 | 1.2
CCn1c([C@H](CCCNC(=N)CF)NC(=O)c2ccccc2C(=O)O)nc2ccccc21 | 39 | 31 | 1.7 | 18 | – | – | –

Structure (SMILES) | Selectivity ratio (Homo sapiens [1]) | Selectivity ratio (Homo sapiens [2]) | Selectivity ratio (Homo sapiens [3]) | Selectivity ratio (Homo sapiens [4]) | Activity [5] | Selectivity ratio (Homo sapiens [6]) | Selectivity ratio (Homo sapiens [7])
Cn1c([C@H](CCCNC(=N)CF)NC(=O)c2ccccc2C(=O)O)nc2ccccc21 | 40 | 15 | 1.3 | – | – | – | –
CCN1Cc2cccc(C(=O)N[C@@H](CCCNC(=N)CF)c3nc4cc(OC)ccc4n3C)c2C1=O | – | – | – | 125 | – | 47 | 3.8
CCN1Cc2cccc(C(=O)N[C@@H](CCCNC(=N)CCl)c3nc4cc(OC)ccc4n3C)c2C1=O | 37 | 32 | 9.3 | – | – | – | –
N=C(CCl)NCCC[C@H](NC(=O)c1cccc2c1C(=O)NC2)c1nc2ccccc2[nH]1 | – | – | – | 2.3 | – | 6.5 | 2.1
CCN1Cc2cccc(C(=O)N[C@@H](CCCNC(=N)CF)c3nc4c(OC)cccc4[nH]3)c2C1=O | 107 | 32 | 12 | – | – | – | –
CCn1c([C@H](CCCNC(=N)CCl)NC(=O)c2cccc3c2C(=O)NC3)nc2c(OC)cccc21 | 50 | 19 | 2.9 | – | – | – | –
CC(C)n1c([C@H](CCCNC(=N)CCl)NC(=O)c2ccccc2C(=O)O)nc2ccccc21 | 68 | 38 | 3.8 | – | – | – | –
COc1cccc2[nH]c([C@H](CCCNC(=N)CF)NC(=O)c3cccc4c3C(=O)NC4)nc12 | 42 | 8 | 3.8 | – | – | – | –
CCOc1cccc2c1nc([C@H](CCCNC(=N)CCl)NC(=O)c1cccc3c1C(=O)NC3)n2C | 24 | 30 | 2.7 | – | – | – | –
CCN1Cc2cccc(C(=O)N[C@@H](CCCNC(=N)CCl)c3nc4ccccc4n3C)c2C1=O | – | – | – | 19 | – | 21 | 1.2
CCOc1cccc2c1nc([C@H](CCCNC(=N)CCl)NC(=O)c1cccc3c1C(=O)N(CC)C3)n2C | 12 | 43 | 5.5 | – | – | – | –
CCN1Cc2cccc(C(=O)N[C@@H](CCCNC(=N)CCl)c3nc4ccccc4n3CC)c2C1=O | 18 | 14 | 2.1 | – | – | – | –
CCN1Cc2cccc(C(=O)N[C@@H](CCCNC(=N)CF)c3nc4ccccc4n3C(C)C)c2C1=O | 10 | 22 | 3.4 | – | – | – | –
CCN1Cc2cccc(C(=O)N[C@@H](CCCNC(=N)CCl)c3nc4cc(OC)ccc4[nH]3)c2C1=O | 7.8 | 9.1 | 4.1 | – | – | – | –
CCn1c([C@H](CCCNC(=N)CCl)NC(=O)c2cccc3c2C(=O)NC3)nc2cc(OC)ccc21 | 21 | 16 | 4.4 | – | – | – | –
COc1ccc2[nH]c([C@H](CCCNC(=N)CCl)NC(=O)c3cccc4c3C(=O)NC4)nc2c1 | – | 95 | – | 3.5 to 114 | – | 7.3 | 2.2
Cn1c([C@H](CCCNC(=N)CF)NC(=O)c2cccc3c2C(=O)NC3)nc2ccccc21 | – | – | – | 8.9 | – | 25 | 1
COc1ccc2[nH]c([C@H](CCCNC(=N)CF)NC(=O)c3cccc4c3C(=O)NC4)nc2c1 | – | 95 | – | 5.4 to 114 | – | 13 | 3.5
COc1cccc2c1nc([C@H](CCCNC(=N)CCl)NC(=O)c1cccc3c1C(=O)N(C1CC1)C3)n2C | 4.7 | 6.7 | 1.1 | – | – | – | –
COc1cccc2c1nc([C@H](CCCNC(=N)CCl)NC(=O)c1cccc3c1C(=O)N(C)C3)n2C | 6.8 | 11 | 2.2 | – | – | – | –
CCN1Cc2cccc(C(=O)N[C@@H](CCCNC(=N)CCl)c3nc4c(OC)cccc4[nH]3)c2C1=O | 5 | 2.3 | 1 | – | – | – | –
CCN1Cc2cccc(C(=O)N[C@@H](CCCNC(=N)CCl)c3nc4c(OC)cccc4n3CC)c2C1=O | 31 | 27 | 3.4 | – | – | – | –
CCN1Cc2cccc(C(=O)N[C@@H](CCCNC(=N)CF)c3nc4ccccc4n3C)c2C1=O | 6.1 | 11 | 1.9 | – | – | – | –

Source: ChEMBL document CHEMBL4177546, “Development of a Selective Inhibitor of Protein Arginine Deiminase 2” (J Med Chem, 2017)
